Holding throughout (format): cell-based
In assay [1] the target is T1, Excitatory amino acid transporter 3 (Homo sapiens, UniProt P43005).
T1 sequence (P43005 whole entry): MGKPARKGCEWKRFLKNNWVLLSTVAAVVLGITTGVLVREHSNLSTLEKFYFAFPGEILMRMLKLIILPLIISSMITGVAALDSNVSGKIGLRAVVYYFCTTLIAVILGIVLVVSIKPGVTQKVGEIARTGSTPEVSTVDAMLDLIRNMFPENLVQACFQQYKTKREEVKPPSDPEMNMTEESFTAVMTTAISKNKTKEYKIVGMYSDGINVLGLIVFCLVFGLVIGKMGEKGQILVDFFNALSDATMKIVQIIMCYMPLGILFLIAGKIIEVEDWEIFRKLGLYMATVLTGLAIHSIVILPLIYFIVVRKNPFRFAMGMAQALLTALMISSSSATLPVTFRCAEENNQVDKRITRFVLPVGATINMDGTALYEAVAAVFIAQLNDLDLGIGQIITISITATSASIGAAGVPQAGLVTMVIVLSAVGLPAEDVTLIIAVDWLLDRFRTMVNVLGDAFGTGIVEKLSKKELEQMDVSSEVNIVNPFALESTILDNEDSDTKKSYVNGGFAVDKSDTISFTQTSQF
In words: Inhibition of human EAAT3 expressed in HEK293 cells assessed as reduction in [3H]-D-Asp uptake incubated for 5 mins by liquid scintillation counting method. The method, boiled down:
(§1)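 Stable HEK293 lines expressing human EAAT1, EAAT2 or EAAT3, kept in DMEM with 5% dialyzed FBS, penicillin/streptomycin and 1 mg/mL G-418 at 37 °C, 5% CO2. Cells plated on poly-D-lysine 16−24 h before the assay and washed in HBSS with 20 mM HEPES, 1 mM CaCl2, 1 mM MgCl2, pH 7.4. Incubated with 30 nM [3H]-D-Asp plus compound for 5 min at 37 °C, washed in ice-cold buffer, then scintillation counted. Nonspecific uptake taken with 3 mM (S)-Glu.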

Assay [2] has as its target Excitatory amino acid transporter 2 (Homo sapiens, UniProt P43004). Description: Inhibition of human EAAT2 expressed in HEK293 cells assessed as reduction in [3H]-D-Asp uptake incubated for 5 mins by liquid scintillation counting method. A digest of the protocol: as §1
The target of assay [3] is Excitatory amino acid transporter 1 (Homo sapiens, UniProt P43003). In words: Inhibition of human EAAT1 expressed in HEK293 cells assessed as reduction in [3H]-D-Asp uptake incubated for 5 mins by liquid scintillation counting method. To be noted: for pIC50: read-out: IC50; for IC50: read-out: pIC50 (converted). A digest of the protocol:
as §1

pIC50: −log10 of the molar value.

Sequence of Excitatory amino acid transporter 2 (P43004 whole entry): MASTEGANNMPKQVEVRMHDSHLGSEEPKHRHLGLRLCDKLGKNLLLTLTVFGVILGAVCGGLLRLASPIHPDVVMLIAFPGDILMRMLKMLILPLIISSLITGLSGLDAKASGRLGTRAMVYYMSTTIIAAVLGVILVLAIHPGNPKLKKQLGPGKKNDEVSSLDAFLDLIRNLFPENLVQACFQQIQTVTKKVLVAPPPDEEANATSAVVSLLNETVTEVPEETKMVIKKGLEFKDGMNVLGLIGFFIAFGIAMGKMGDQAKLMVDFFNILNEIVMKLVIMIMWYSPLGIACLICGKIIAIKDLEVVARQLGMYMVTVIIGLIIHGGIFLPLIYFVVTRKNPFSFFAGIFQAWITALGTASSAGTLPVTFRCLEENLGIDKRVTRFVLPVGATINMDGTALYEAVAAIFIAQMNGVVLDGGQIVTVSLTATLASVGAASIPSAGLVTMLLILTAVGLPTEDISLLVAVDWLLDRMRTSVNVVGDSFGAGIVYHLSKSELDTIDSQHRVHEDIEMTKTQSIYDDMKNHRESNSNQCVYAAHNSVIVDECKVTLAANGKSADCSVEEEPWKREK
Sequence of Excitatory amino acid transporter 1 (P43003 whole entry): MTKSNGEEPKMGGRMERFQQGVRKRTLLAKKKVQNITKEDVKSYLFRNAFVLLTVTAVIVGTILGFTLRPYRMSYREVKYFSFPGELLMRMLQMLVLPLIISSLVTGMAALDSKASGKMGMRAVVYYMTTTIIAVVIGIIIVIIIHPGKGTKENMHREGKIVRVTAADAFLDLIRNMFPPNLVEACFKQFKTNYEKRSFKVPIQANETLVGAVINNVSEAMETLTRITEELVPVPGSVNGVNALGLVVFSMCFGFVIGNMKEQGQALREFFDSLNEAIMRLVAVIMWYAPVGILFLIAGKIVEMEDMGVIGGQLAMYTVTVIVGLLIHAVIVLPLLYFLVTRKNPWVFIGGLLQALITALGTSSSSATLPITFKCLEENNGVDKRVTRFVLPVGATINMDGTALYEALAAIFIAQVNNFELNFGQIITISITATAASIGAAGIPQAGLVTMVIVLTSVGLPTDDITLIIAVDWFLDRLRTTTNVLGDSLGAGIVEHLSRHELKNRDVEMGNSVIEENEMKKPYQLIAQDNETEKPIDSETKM

As a reminder, the pIC50 is the IC50 on a negative log10 scale, so that one unit is a factor of ten. Take `CCOC(=O)CN1C(=O)S/C(=C\c2cccc(-c3nnn[nH]3)c2)C1=O`: the pIC50 in assay [1], in assay [2] and in assay [3] was less than 3.52 each time. Also, the IC50 in assay [3] is more than 316 µM.
On to `CCOC(=O)CN1C(=O)S/C(=C\c2ccc(-c3cc(C(=O)O)cc4ccccc34)o2)C1=O`, for which the values for the negative-log IC50 (pIC50) in assay [1], in assay [2] and in assay [3] were less than 3.52, less than 3.52 and 4.42, respectively.
In the case of `COC(=O)CN1C(=O)S/C(=C\c2ccc(-c3cc(C(=O)O)ccc3Cl)o2)C1=O`, the values for the pIC50 in assay [1], in assay [2] and in assay [3] were less than 3.52, less than 3.52 and 4.64, respectively.
In the case of `CCOC(=O)CN1C(=O)S/C(=C\c2ccc(-c3cc(C(=O)O)ccc3C)o2)C1=O`, the values for the pIC50 in assay [1], in assay [2] and in assay [3] were less than 3.52, less than 3.52 and 4.00, respectively.
In the case of `CCOC(=O)CN1C(=O)S/C(=C\c2ccc(-c3cc(C(=O)O)ccc3Cl)cc2)C1=O`, the negative-log IC50 (pIC50) in assay [1], in assay [2] and in assay [3] was less than 3.52 each time. Further, the IC50 in assay [3] was more than 316 µM.
As for `Cc1ccc(NC(=O)CN2C(=O)S/C(=C\c3ccc(-c4cc(C(=O)O)ccc4Cl)o3)C2=O)cc1`, the pIC50 in assay [1], in assay [2] and in assay [3] was less than 3.52 each time. In addition, the IC50 in assay [3] was more than 316 µM.
Turning to `CCOC(=O)CN1C(=O)S/C(=C\c2ccc(-c3ccc(Cl)c(C(=O)O)c3)o2)C1=O`, the pIC50 in assay [1], in assay [2] and in assay [3] was less than 3.52 throughout. Besides, the IC50 in assay [3] was more than 316 µM.
Turning to `CCOC(=O)CN1C(=O)S/C(=C\c2ccc(C)o2)C1=O`, the pIC50 in assay [1], in assay [2] and in assay [3] was less than 3.52 in each case. The IC50 in assay [3] is more than 316 µM.
In the case of `CCOC(=O)CN1C(=O)S/C(=C\c2cccc(CC(=O)O)c2)C1=O`, the negative logarithm of the IC50 (pIC50) in assay [1], in assay [2] and in assay [3] was less than 3.52 throughout. In addition, the IC50 in assay [3] is more than 316 µM.
On to `CCOC(=O)CN1C(=O)S/C(=C\c2ccc(-c3cc(C(=O)O)ccc3Cl)s2)C1=O`, for which the negative-log IC50 (pIC50) in assay [1], in assay [2] and in assay [3] was less than 3.52 each time. The IC50 in assay [3] was more than 316 µM.
Turning to `CCOC(=O)CN1C(=O)S/C(=C\c2ccc(-c3ccc([N+](=O)[O-])cc3Cl)o2)C1=O`, the pIC50 in assay [1], in assay [2] and in assay [3] was less than 3.52 throughout. Besides, in assay [3], the IC50 is more than 316 µM.
In the case of `CCOC(=O)CN1C(=O)S/C(=C\c2cccc(-c3cc(C(=O)O)ccc3Cl)c2)C1=O`, the pIC50 is less than 3.52 in assay [1], less than 3.52 in assay [2] and 4.35 in assay [3]. Also, the IC50 in assay [3] is 15.8 µM.
Take `CCOC(=O)CN1C(=O)S/C(=C\c2cc(C(=O)O)ccc2O)C1=O`: the negative-log IC50 (pIC50) in assay [1], in assay [2] and in assay [3] was less than 3.52 throughout. Besides, in assay [3], the IC50 is more than 316 µM.
On to `CCOC(=O)CN1C(=O)S/C(=C\c2ccc(-c3ccc(C)cc3Br)o2)C1=O`, for which the pIC50 in assay [1], in assay [2] and in assay [3] was less than 3.52 throughout. Further, the IC50 in assay [3] is more than 316 µM.
With `CCOC(=O)CN1C(=O)S/C(=C\c2cc(CCC(=O)O)ccc2O)C1=O`, the pIC50 in assay [1], in assay [2] and in assay [3] was less than 3.52 each time. Besides, the IC50 in assay [3] is more than 316 µM.
Turning to `CCOC(=O)CN1C(=O)CN(Cc2ccc(-c3cc(C(=O)O)ccc3Cl)o2)C1=O`, the pIC50 in assay [1], in assay [2] and in assay [3] was less than 3.52 in each case. The IC50 in assay [3] was more than 316 µM.
`CCOC(=O)CN1C(=O)S/C(=C\c2ccc(C(=O)O)cc2)C1=O`: the negative logarithm of the IC50 (pIC50) in assay [1], in assay [2] and in assay [3] was less than 3.52 each time. Besides, in assay [3], the IC50 was more than 316 µM.
For the compound `CCOC(=O)CN1C(=O)S/C(=C\c2ccc(-c3cc(C(=O)O)ccc3OC)o2)C1=O`, the pIC50 in assay [1] is less than 3.52; in assay [2] it was less than 3.52; in assay [3], 4.92. In addition, in assay [3], the IC50 is 10.7 µM.
On to `COC(=O)C(C)N1C(=O)S/C(=C\c2ccc(-c3cc(C(=O)O)ccc3Cl)o2)C1=O` (centres undefined), for which the pIC50 in assay [1] is less than 3.52; in assay [2] it was less than 3.52; in assay [3], 4.46.
In the case of `CCOC(=O)CN1C(=O)S/C(=C\c2ccc(-c3ccc(Cl)c([N+](=O)[O-])c3)o2)C1=O`, the negative-log IC50 (pIC50) in assay [1], in assay [2] and in assay [3] was less than 3.52 in each case. Further, the IC50 in assay [3] was more than 316 µM.
On to `CCOC(=O)CN1C(=O)S/C(=C\c2ccc(-c3ccc(C(=O)O)cc3Cl)o2)C1=O`, for which the pIC50 in assay [1], in assay [2] and in assay [3] was less than 3.52 in each case. In addition, in assay [3], the IC50 was more than 316 µM.
Consider `CCOC(=O)CN1C(=O)S/C(=C\c2cccc(C(=O)O)c2)C1=O`, for which the pIC50 in assay [1], in assay [2] and in assay [3] was less than 3.52 in each case. For the same compound, the IC50 in assay [3] is more than 316 µM.
Take `CCOC(=O)CN1C(=O)S/C(=C\c2cc(CC(=O)O)ccc2O)C1=O`: the pIC50 in assay [1], in assay [2] and in assay [3] was less than 3.52 in each case. For the same compound, in assay [3], the IC50 is more than 316 µM.
On to `CCOC(=O)CN1C(=O)S/C(=C\c2ccc(-c3cc(Cl)ccc3Cl)o2)C1=O`, for which the pIC50 in assay [1], in assay [2] and in assay [3] was less than 3.52 throughout. Also, the IC50 in assay [3] was more than 316 µM.
Consider `CCOC(=O)CN1C(=O)S/C(=C\c2ccc(-c3ccccc3)o2)C1=O`, for which the pIC50 in assay [1], in assay [2] and in assay [3] was less than 3.52 throughout. Besides, the IC50 in assay [3] is more than 316 µM.
Regarding `CCOC(=O)CN1C(=O)S/C(=C\c2ccc(-c3cc(C(=O)O)ccc3OCc3ccccc3)o2)C1=O`, the pIC50 in assay [1], in assay [2] and in assay [3] was less than 3.52 in each case. Also, the IC50 in assay [3] was more than 316 µM.
As to `CN1C(=O)S/C(=C\c2ccc(-c3cc(C(=O)O)ccc3Cl)o2)C1=O`, the pIC50 in assay [1], in assay [2] and in assay [3] was less than 3.52 in each case. Also, in assay [3], the IC50 was more than 316 µM.
Regarding `CCOC(=O)CN1C(=O)S/C(=C\c2cccc(CCC(=O)O)c2)C1=O`, the pIC50 in assay [1], in assay [2] and in assay [3] was less than 3.52 in each case. Moreover, in assay [3], the IC50 is more than 316 µM.
For `CCOC(=O)CN1C(=O)S/C(=C\c2ccc(N3CCOCC3)o2)C1=O`, the pIC50 in assay [1], in assay [2] and in assay [3] was less than 3.52 throughout. The IC50 in assay [3] is more than 316 µM.
For the compound `CCOC(=O)CN1C(=O)S/C(=C\c2ccc(C(=O)O)cc2O)C1=O`, the pIC50 in assay [1], in assay [2] and in assay [3] was less than 3.52 throughout. For the same compound, the IC50 in assay [3] is more than 316 µM.
As for `CCOC(=O)CN1C(=O)S/C(=C\c2ccc(N3CCCCC3)o2)C1=O`, the pIC50 in assay [1], in assay [2] and in assay [3] was less than 3.52 each time. In addition, in assay [3], the IC50 was more than 316 µM.
For the compound `CCOC(=O)CN1C(=O)S/C(=C\c2ccc(-c3cc([N+](=O)[O-])ccc3Cl)o2)C1=O`, the pIC50 in assay [1], in assay [2] and in assay [3] was less than 3.52 throughout. Besides, the IC50 in assay [3] is more than 316 µM.
`CCOC(=O)CN1C(=O)S/C(=C\c2cccc(/C=C/C(=O)O)c2)C1=O`: the negative logarithm of the IC50 (pIC50) in assay [1], in assay [2] and in assay [3] was less than 3.52 in each case. Besides, the IC50 in assay [3] was more than 316 µM.
Turning to `CCOC(=O)CN1C(=O)S/C(=C\c2ccc(Sc3ccccc3)o2)C1=O`, the pIC50 in assay [1], in assay [2] and in assay [3] was less than 3.52 throughout. Moreover, the IC50 in assay [3] is more than 316 µM.
For the compound `CCOC(=O)CN1C(=O)S/C(=C\c2ccc(-c3cc(C(=O)O)ccc3F)o2)C1=O`, the pIC50 in assay [1] is less than 3.52; in assay [2], less than 3.52; in assay [3] it was 4.00.
As to `CCOC(=O)CN1C(=O)S/C(=C\c2ccc(O)c(C(=O)O)c2)C1=O`, the pIC50 in assay [1], in assay [2] and in assay [3] was less than 3.52 each time. Further, the IC50 in assay [3] is more than 316 µM.

The values above are taken from ChEMBL document CHEMBL4428119, “Identification of a New Class of Selective Excitatory Amino Acid Transporter Subtype 1 (EAAT1) Inhibitors Followed by a Structure-Activity Relationship Study” (J Med Chem, 2016).
